PubChem BioAssay
Results filed as inconclusive are left out.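 How the source made its calls, unless noted: active means inhibition over a set limit, the all-compound mean plus 3 SD, in both replicate runs; inconclusive means over that limit in just one replicate run; inactive means at or under that limit in both runs.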

Legend:
[1] = S. cerevisiae growth inhibition in permissive medium (OD615), pilot counter-assay for S. cerevisiae lifespan shortening project, permissive growth control (AID 705;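 active means growth inhibition above 25% in both replicates, a cutoff set 3 SD above the mean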); conditions: OD615, 24 h, at 10 µM, hits give high values
Method in brief: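 System: Engineered DeaD yeast | Buffer or medium: SC raffinose/galactose permissive medium | Doses: 10 µM single dose, 0.25% DMSO | Times: 24 h exposure, 30 °C | Measured by: OD615 turbidity read | Read-out: Yeast growth inhibition indicated by reduced 24 h OD615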

[2] = S. cerevisiae growth inhibition in restrictive medium, OD615, pilot screen, restrictive growth control, yeast lifespan reduction project (AID 706;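 active means growth inhibition above a set limit, 3 SD over mean compound inhibition, in both replicates, cut at about 43% in these data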;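 further: modified DeaD lifespan yeast strain shifted to restrictive glucose medium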); conditions: OD615, 48 h, at 10 µM, hits give high values
Method in brief: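 Assay system: engineered S. cerevisiae DeaD strain; Buffer or medium: CSMM-D glucose medium; Dosing: 10 µM compound, 0.25% DMSO; Times: cell pre-growth 4 h, compound exposure 48 h, 30 °C; Detection: absorbance (optical density) measured at 615 nm.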

[3] = doxorubicin toxicity protection in MRP-1 cells – H69AR cells, CellTiter-Glo, duplicate, MRP-1 activator project, pilot screen (AID 807;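 active means viability increase at or above a cutoff of the median across tested compounds plus 3 SD, cut at about 8.5% in these data, passing the limit was not always enough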;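 further: compound pretreatment 18-22 h then 72 h combined with doxorubicin; 0% = doxorubicin alone and 100% = vehicle without doxorubicin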); conditions: H69AR viability with doxorubicin, CellTiter-Glo luminescence; at 10 µM; hits give high values
[4] = viability of HCT116 without oncogenic beta-catenin – human colon tumor cells, pilot screen (AID 823;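 active means cell viability at or below a set limit in both duplicate runs, the limit being the all-compound median minus 4 SD, cut at about 23% in these data, passing the limit was not always enough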;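 further: 0% = wells killed by 20 µM Hyamine and 100% = untreated DMSO cell wells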); conditions: HCT116 beta-catenin knockout viability, CellTiter-Glo, 60 h; at 10 µM; hits give low values
[5] = viability of PTEN-null HCT116 cells – cell-based, HCT116 clonal line, CellTiter-Glo, pilot screen (AID 824;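 active means viability at or below 27.92% in each of two runs, the all-compound median minus 4 SD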;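 further: 0% = 20 µM Hyamine control and 100% = vehicle cell control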); conditions: HCT116 PTEN-deleted viability, 60 h, at 10 µM, hits give low values
[6] = RAM pathway blockade in budding yeast – dse1pr::URA3 reporter, 5-FOA selection, pilot screen (AID 869);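 further: 0% = DMSO wells with no growth and 100% = 10 µM 1-NA-PP1 with full growth; RAM network block rescues cells from 5-FOA so hits raise OD615 growth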; conditions: S. cerevisiae dse1pr::URA3 5-FOA growth, OD615, 2 d; at 10 µM; hits give high values; strain carries analog-sensitive mutant Cbk1 kinase
[7] = RAM signaling pathway blockade in yeast – S. cerevisiae, Pdr1DBD-CYC8 efflux-inhibited sensitized strain, primary screen (AID 1298;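 active means RAM network inhibition above 8.4% in each of two replicates, 3 SD over the compound average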;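 further: 0% = DMSO untreated cells without growth and 100% = 10 µM 1-NA-PP1 full growth; higher means more yeast growth rescued from 5-FOA killing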); conditions: S. cerevisiae cbk1-as DSE1-URA3 strain, 5-FOA growth OD615, 2 d; at 50 µM; hits give high values

COc1cccc(-c2csc(NC(=O)C3CC3)n2)c1
inactive: growth inhibition [1] 1.37% | growth inhibition [2] 13.5% | viability increase [3] 4.92% | viability [4] 96.6% | viability [5] 91.5% | inhibition [6] -0.98% | RAM network inhibition [7] 1.49%

CCn1c(O)c(C2=NCCCC2)c2ccccc21
inactive: growth inhibition [1] 0.575% | growth inhibition [2] 11.6% | viability increase [3] -0.12% | viability [4] 95% | viability [5] 102% | inhibition [6] -0.49% | RAM network inhibition [7] 1.14%

CCC(C#CCN1CCCCC1)(CC)OCCC#N
inactive: growth inhibition [1] -4.58% | growth inhibition [2] -9.71% | viability increase [3] -1.94% | viability [4] 102% | viability [5] 97.6% | inhibition [6] 0.79% | RAM network inhibition [7] 4.07%

Cc1oc(-c2ccc(Cl)cc2)nc1CN1CCCC(C(=O)N2CCN(C(=O)c3ccco3)CC2)C1 (configuration not stated)
inactive: growth inhibition [1] -8.52% | growth inhibition [2] -14.5% | viability increase [3] -4.07% | viability [4] 33.8% | viability [5] 54.6% | inhibition [6] -0.38% | RAM network inhibition [7] 7.1%

c1ccc(Nc2nc(N3CCOCC3)nc(N3CCOCC3)n2)cc1
inactive: growth inhibition [1] 5.75% | growth inhibition [2] 6.58% | viability increase [3] -6.19% | viability [4] 67.9% | viability [5] 67.2% | inhibition [6] 0.65% | RAM network inhibition [7] 1.44%

COc1ccc(CN2CCN(c3ncccn3)CC2)c(OC)c1
inactive: growth inhibition [1] -0.81% | growth inhibition [2] 3.13% | viability increase [3] -1.8% | viability [4] 94.5% | viability [5] 89.3% | inhibition [6] 1.24% | RAM network inhibition [7] 6.9%

CC(C)Sc1nc(SCC(=O)NCc2ccco2)c2c3c(sc2n1)COC(C)(C)C3
inactive: growth inhibition [1] -10.2% | growth inhibition [2] -10.9% | viability increase [3] -3.75% | viability [4] 83.2% | viability [5] 86.2% | inhibition [6] 0.615% | RAM network inhibition [7] 11.6%

Cn1c(=O)c2c(nc(NCCc3ccccc3)n2Cc2ccc(F)cc2)n(C)c1=O
inactive: growth inhibition [1] -4.81% | growth inhibition [2] -8.86% | viability increase [3] 1.3% | viability [4] 69.8% | viability [5] 55.3% | inhibition [6] 1.03% | RAM network inhibition [7] 5.94%

O=C(Cn1c(NCCCO)nc2ccccc21)c1cccs1
inactive: growth inhibition [1] -5.45% | growth inhibition [2] -2.54% | viability increase [3] -1.98% | viability [4] 110% | viability [5] 91.7% | inhibition [6] 2.46% | RAM network inhibition [7] 0.62%

CCOC(=O)C1=C(C)S/C(=C\N(C)C)C1=O
inactive: growth inhibition [1] -8.63% | growth inhibition [2] -1.29% | viability increase [3] -0.78% | viability [4] 98.6% | viability [5] 90.3% | inhibition [6] -0.055% | RAM network inhibition [7] -2.3%

COc1cccc(C2NC(CCSC)(C(=O)O)C3C(=O)N(C(C)C)C(=O)C23)c1O (configuration not stated)
inactive: growth inhibition [1] -1.2% | growth inhibition [2] 8% | viability increase [3] 0.13% | viability [4] 95% | viability [5] 97.2% | inhibition [6] 1.93% | RAM network inhibition [7] -1.51%

O=C(c1ccccc1)c1ccc(OC(=O)N2CCOCC2)cc1
inactive: growth inhibition [1] -7.92% | growth inhibition [2] 4.65% | viability increase [3] 1.36% | viability [4] 109% | viability [5] 90.7% | inhibition [6] 1.49% | RAM network inhibition [7] 8.53%

COc1cc(NC(=O)c2cc3ccccc3o2)c(OC)cc1Cl
inactive: growth inhibition [1] -7.12% | growth inhibition [2] -6.08% | viability increase [3] -4.12% | viability [4] 80.7% | viability [5] 73.6% | inhibition [6] 3.16% | RAM network inhibition [7] 9.24%

CC1=C(C(N)=O)C(c2ccccc2)n2nc(-c3cccc(C)c3)nc2N1 (configuration not stated)
inactive: growth inhibition [1] 3.1% | growth inhibition [2] 2.56% | viability increase [3] -2.74% | viability [4] 98.9% | viability [5] 97.1% | inhibition [6] 0.79% | RAM network inhibition [7] 3.91%

CC1CCCCN1CCn1cnc2c([nH]c3ccccc32)c1=O (configuration not stated)
inactive: growth inhibition [1] -2.21% | growth inhibition [2] 5.29% | viability increase [3] -4.17% | viability [4] 88.1% | viability [5] 87.4% | inhibition [6] -0.135% | RAM network inhibition [7] 4.11%

Clc1ccccc1N1CCN(c2ncnc3nc[nH]c23)CC1
inactive: growth inhibition [1] 7.42% | growth inhibition [2] -4.18% | viability increase [3] -1.4% | viability [4] 95% | viability [5] 95.7% | inhibition [6] 4.08% | RAM network inhibition [7] 5.77%

Cn1c(NC(=O)c2ccc(Cl)cc2Cl)cc(=O)n(C)c1=O
inactive: growth inhibition [1] -4.17% | growth inhibition [2] 0.265% | viability increase [3] -2.37% | viability [4] 98.7% | viability [5] 90.8% | inhibition [6] 0.95% | RAM network inhibition [7] -0.2%

CCOC(=O)N1CCN(C(=O)C(C)(C)Oc2ccc(Cl)cc2)CC1
inactive: growth inhibition [1] -8.16% | growth inhibition [2] -2.48% | viability increase [3] -1.61% | viability [4] 93% | viability [5] 96.1% | inhibition [6] 0.28% | RAM network inhibition [7] 3.09%

CCC(C)(c1ccc(C(=O)OC)s1)c1ccc(C(=O)OC)s1
inactive: growth inhibition [1] -5.53% | growth inhibition [2] -2.49% | viability increase [3] 1.15% | viability [4] 73.3% | viability [5] 76.8% | inhibition [6] 0.63% | RAM network inhibition [7] 1.02%

COc1ccc(OC)c(C2CC(=O)N3CN(c4cccc(Cl)c4C)CSC3=C2C#N)c1 (configuration not stated)
inactive: growth inhibition [1] 2.17% | growth inhibition [2] 13.8% | viability increase [3] -5.48% | viability [4] 74% | viability [5] 72.1% | inhibition [6] 1.87% | RAM network inhibition [7] 2.07%

COc1cc(S(=O)(=O)N2CCN(Cc3ccc4c(c3)OCO4)CC2)c(C)cc1C
inactive: growth inhibition [1] -4.19% | growth inhibition [2] -11.6% | viability increase [3] -4.77% | viability [4] 57.5% | viability [5] 71.1% | inhibition [6] 2.5% | RAM network inhibition [7] 5.84%

CC(=O)N1CCc2cc(C(=O)CN3CCN(c4cccc(Cl)c4)CC3)ccc21
inactive: growth inhibition [1] -11% | growth inhibition [2] -7.26% | viability increase [3] 0.32% | viability [4] 69.3% | viability [5] 76.8% | inhibition [6] 1.65% | RAM network inhibition [7] 3.12%

Cc1c(C(=O)NCc2ccco2)sc2nc(-c3ccccc3)cn12
inactive: growth inhibition [1] 3.59% | growth inhibition [2] 10.2% | viability increase [3] -4.77% | viability [4] 78.6% | viability [5] 67.3% | inhibition [6] 0.04% | RAM network inhibition [7] 2.7%

CCCn1c(CNS(=O)(=O)c2ccc(C)cc2)nc2ccccc21
inactive: growth inhibition [1] -7.5% | growth inhibition [2] 7.18% | viability increase [3] -2.43% | viability [4] 83.6% | viability [5] 85.2% | inhibition [6] 0.135% | RAM network inhibition [7] 0.52%

Cc1c(C(=O)NCC2CCCO2)oc2ccc(S(=O)(=O)N3CC(C)CC(C)C3)cc12 (configuration not stated)
inactive: growth inhibition [1] -2.38% | growth inhibition [2] 14.2% | viability increase [3] -4.71% | viability [4] 44.5% | viability [5] 38.1% | inhibition [6] 3.72% | RAM network inhibition [7] 4.28%

COc1ccc(OC)c(NC(=O)C2CCCN(S(=O)(=O)c3cccc4cccnc34)C2)c1 (configuration not stated)
inactive: growth inhibition [1] -12.7% | growth inhibition [2] -10.7% | viability increase [3] -3.24% | viability [4] 87.3% | viability [5] 80.1% | inhibition [6] 1.78% | RAM network inhibition [7] 6.71%

COc1ccccc1-c1nc2n(n1)C(c1ccccc1Cl)C(C(N)=O)=C(C)N2 (configuration not stated)
inactive: growth inhibition [1] -11.6% | growth inhibition [2] -6.96% | viability increase [3] -6.22% | viability [4] 91% | viability [5] 85.9% | inhibition [6] -0.085% | RAM network inhibition [7] -1.52%

CCC(C)C1C(C#N)=C(N)Oc2n[nH]c(-c3ccccc3)c21 (configuration not stated)
inactive: growth inhibition [1] -4.81% | growth inhibition [2] -3.89% | viability increase [3] -2.23% | viability [4] 97.3% | viability [5] 94.3% | inhibition [6] 1.06% | RAM network inhibition [7] 5.9%

Cc1ccc(NC(=O)C2C3C=CC4(CN(Cc5cccnc5)C(=O)C24)O3)cc1F (configuration not stated)
inactive: growth inhibition [1] -0.35% | growth inhibition [2] -0.595% | viability increase [3] -1.71% | viability [4] 96.7% | viability [5] 97.2% | inhibition [6] 0.345% | RAM network inhibition [7] 9.57%

CCCN1CCN(C(=O)C2CCN(S(=O)(=O)c3ccc4c(c3)oc(=O)n4C)CC2)CC1
inactive: growth inhibition [1] -6.11% | growth inhibition [2] -13.9% | viability increase [3] -0.29% | viability [4] 108% | viability [5] 98.5% | inhibition [6] 3.06% | RAM network inhibition [7] -1.87%

CC(=O)c1ccc(N2CCN(C(=O)c3cc4c(=O)n(C)c5ccccc5c4n3C)CC2)cc1
inactive: growth inhibition [1] -6.79% | growth inhibition [2] -16.3% | viability increase [3] -3.01% | viability [4] 96.5% | viability [5] 88.5% | inhibition [6] 1.98% | RAM network inhibition [7] 2.91%

COc1ccc(-c2cc3ccccc3n2CC(O)CN2CCN(CCO)CC2)cc1 (configuration not stated)
inactive: growth inhibition [1] -6.33% | growth inhibition [2] -2.77% | viability increase [3] -3.91% | viability [4] 80.3% | viability [5] 86% | inhibition [6] 0.72% | RAM network inhibition [7] 4.23%

COc1ccc(CSc2nnnn2C)cc1F
inactive: growth inhibition [1] -3.21% | growth inhibition [2] 4.8% | viability increase [3] -0.89% | viability [4] 91.4% | viability [5] 95% | inhibition [6] 2.62% | RAM network inhibition [7] -0.46%

COc1ccc(Nc2cc(C)nc3nc(C)nn23)cc1Cl
inactive: growth inhibition [1] 0.45% | growth inhibition [2] 13.4% | viability increase [3] -3.91% | viability [4] 101% | viability [5] 93.5% | inhibition [6] -0.465% | RAM network inhibition [7] -0.01%

CCC(c1ccccc1)c1nc(-c2ccccn2)no1 (configuration not stated)
inactive: growth inhibition [1] -3.45% | growth inhibition [2] -5.84% | viability increase [3] 1.44% | viability [4] 91.8% | viability [5] 97.8% | inhibition [6] 0.495% | RAM network inhibition [7] 3.77%

O=C(NCc1ccc2c(c1)OCO2)C1CCC(CNc2c(N3CCCC3)c(=O)c2=O)CC1 (configuration not stated)
inactive: growth inhibition [1] -5.55% | growth inhibition [2] -7.12% | viability increase [3] -1.29% | viability [4] 104% | viability [5] 102% | inhibition [6] 3.97% | RAM network inhibition [7] 1.53%
